Source: PubChem BioAssay (The Scripps Research Institute Molecular Screening Center)
Hits are enriched below; roughly 2% of the tested compounds scored in any of these assays.
CHRM5 antagonist – antagonists of human muscarinic M5 receptor (CHRM5); P08912; CHO-hM5 cells, Fluo-8 calcium fluorescence, ACh EC80; inhibition, % at 3 µM; 0.59% of 360,000 active;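 active = inhibition above a per-plate cutoff, the mean of that plate's test compounds plus 3 SD, cut at about 27% in these data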;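 also: 0% = acetylcholine EC80 with DMSO and 100% = DMSO without agonist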
CHRM1 PAM – positive allosteric modulators of human M1 muscarinic receptor; 0.088% of 360,000 active; P11229; activation, % at 3 µM; CHO-K1 hM1, Fluo-8 calcium fluorescence, ACh EC20; 0% = ACh EC20, 100% = maximal ACh; in the data active = activation above about 19%, passing the limit was not always enough
Target sequence (P11229 whole entry, looked up): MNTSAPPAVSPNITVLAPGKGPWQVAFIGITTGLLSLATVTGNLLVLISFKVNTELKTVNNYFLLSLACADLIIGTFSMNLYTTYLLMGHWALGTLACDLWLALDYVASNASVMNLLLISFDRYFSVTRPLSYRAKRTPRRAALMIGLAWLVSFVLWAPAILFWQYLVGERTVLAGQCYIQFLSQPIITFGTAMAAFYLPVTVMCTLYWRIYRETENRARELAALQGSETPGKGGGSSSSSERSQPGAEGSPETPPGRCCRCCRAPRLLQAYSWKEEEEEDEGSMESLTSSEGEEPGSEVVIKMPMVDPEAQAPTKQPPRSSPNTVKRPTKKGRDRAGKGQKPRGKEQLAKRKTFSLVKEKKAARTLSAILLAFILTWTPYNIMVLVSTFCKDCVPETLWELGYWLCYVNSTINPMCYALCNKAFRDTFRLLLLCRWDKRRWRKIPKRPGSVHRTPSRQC
CHRM5 agonist – CHRM5 agonism in calcium assay; P08912; CHO-K1 hM5 cells, Fluo-8 calcium fluorescence; 0% DMSO wells, 100% maximal acetylcholine response; activation, % at 3 µM; 0.19% of 360,000 active; AID 624037;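 active = activation above the run's mean over test compounds plus 3 SD, cut at about 23% in these data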;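 also: signal is peak over basal fluorescence ratio across the kinetic read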
CHRM1 agonist – activates human CHRM1 receptor | P11229 | CHO-K1 hM1, Fluo-8 calcium fluorescence, agonist mode; 0% DMSO, 100% acetylcholine EC100 | activation, % at 3 µM | 0.33% of 360,000 active | AID 588814;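 active = activation above the run's mean compound activation plus 3 SD, cut at about 16% in these data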;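 also: peak over basal fluorescence ratio within a 140 s kinetic read after compound addition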
CHRM1 antagonist – blocks human M1 muscarinic receptor; 1.3% of 360,000 active; CHO-K1 hM1, Fluo-8 calcium fluorescence, ACh EC80 antagonist; AID 588852; inhibition, % at 3 µM;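 active = percent inhibition above its own plate's cutoff, namely the mean of that plate's compound wells plus 3 SD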;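 also: peak over basal fluorescence ratio during 140 s after agonist addition; 0% = ACh EC80 plus DMSO and 100% = DMSO alone without agonist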
CHRM5 PAM – CHRM5 positive allosteric modulation | 0.3% of 360,000 active | activation, % at 3 µM | P08912 | CHO-K1 hM5, Fluo-8 calcium, ACh EC20 PAM; 0% = ACh EC20, 100% = ACh EC100;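 active = activation above the run cutoff, the mean activation of all test compounds plus 3 SD, cut at about 18% in these data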
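Replicates: One well per compound, no replicates | System: Human M5 receptor in CHO-K1 cells | Benchmarks: Low control EC20 acetylcholine (0%), high control EC100 acetylcholine (100%) | Probe or stimulus: Acetylcholine, EC20 level | Times: Fluo-8 loading 80 min at 37 °C plus 30 min room temperature | Signal: Intracellular calcium via Fluo-8 fluorescence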
* marks the source's active call; other numbers are inactive results; . = no result shown.

SMILES	CHRM5 antagonist	CHRM1 PAM	CHRM5 agonist	CHRM1 agonist	CHRM1 antagonist	CHRM5 PAM
O=C(Nc1cccc(-c2cnc3ccccc3n2)c1)c1cccc(NC(=O)c2ccco2)c1	26	-15	4	2	35*	-18
c1ccc(C[C@H]2COc3c4ccccc4nn32)cc1	0	.	-1	.	.	-3
CSC12CCCN(CCC(C(C)(C)C)C1)C2=O (centres undefined)	0	.	2	.	.	6
COc1cccc2c(=O)n(CC(=O)Nc3ccc(F)cc3F)ccc12	3	-3	0	-1	28*	-4
Cc1cc(SCC(=O)N2CCCC2=O)nc2c(C)cccc12	-2	2	-7	-6	-7	4
COc1ccc(C(c2nnnn2C2CCCCC2)N2CCN(C/C=C/c3ccccc3)CC2)cc1 (centres undefined)	58*	-26	-7	-7	87*	-22
COc1ccc(CNC(=O)CC[C@H]2O[C@@H](n3ccc(=O)[nH]c3=O)[C@H](O)[C@@H]2O)cc1	1	2	1	1	-26	-4
Oc1ccc(C[C@H]2CN([C@@H](Cc3cccc(O)c3)CN3CCC[C@@H]3CN3C(=S)NC[C@@H]3Cc3ccccc3)C(=S)N2CC2CCCCC2)cc1	0	1	-4	-11	-2	-2
CC(=O)N1N=C(c2ccc(C)cc2)OC1c1ccc(Br)cc1 (centres undefined)	-24	8	2	-4	0	3
C[C@@]12C(=O)Nc3cc(Cl)ccc3C(=O)N1[C@H]1c3ccccc3OC[C@@H]1[C@@H]2c1ccccc1	9	-24	-2	-4	33*	-15
CC1(C(=O)NS(=O)(=O)C2CC2)CCCN(C(=O)COCc2ccccc2)C1 (centres undefined)	-10	7	0	-3	-11	5
CCCCn1c(Cc2ccccc2)n[nH]c1=S	39*	-20	-7	-5	86*	-19
COc1ccc(C(=O)N/N=C2\SCC(=O)N2Cc2ccc3c(c2)OCO3)c(OC)c1	31*	4	-3	-4	-1	-8
CC(=O)OCCNC(=O)c1cccnc1	1	2	3	1	-20	-5
CCc1nc2c(OCc3ccc(Cl)cc3)cccn2c1N(C)C(=O)c1ccncc1	4	9	-2	-8	-11	1
Cc1ccc(-c2nc(CSCC(=O)NCCN3CCN(Cc4ccccc4)CC3)c(C)o2)cc1	26	-18	1	-4	26*	-10
CCNC(=O)C1(C)CCN(Cc2csc(-c3ccccc3)n2)C1 (centres undefined)	-3	-3	0	-8	3	-2
Cc1cccn2c(=O)nc(SCC(=O)N3CCC(Cc4ccccc4)CC3)nc12	4	-3	-2	20*	14	-1
CCCc1nnc(NC(=O)CCC(=O)N2CCN(Cc3ccc(F)cc3)CC2)s1	-11	7	-6	1	-7	1
CC#CC[N+](C)(C)CCCCCCCCCCCC	13	-27	-11	-10	41*	-22
CC(Oc1ccccc1)C(=O)OCC(=O)Nc1sccc1C(N)=O (centres undefined)	17	-20	11	1	40*	-23
CCN(CC#CCC(O)(c1ccccc1)C1CCCC1)C(C)C (centres undefined)	83*	-21	-11	-5	99*	-15
Cc1cc(C)nc(/N=C(\N)N2CCCCCC2)n1	5	-24	-6	-12	30*	0
COC1=CC(=O)OC(c2cccc(C#N)c2)C1 (centres undefined)	-5	.	1	.	.	5
COc1ccc2c(n1)Sc1nc3ccccc3nc1N2	23	-12	31*	48*	33	-6
SMILES	CHRM5 antagonist	CHRM1 PAM	CHRM5 agonist	CHRM1 agonist	CHRM1 antagonist	CHRM5 PAM
COc1ccccc1-c1sc2cc3c(cc2c1-c1ccc(OCCN2CCOCC2)cc1)OCO3	-4	-11	0	0	25*	-3
Fc1ccc(-n2nnc(-c3cccnc3)n2)cc1	8	18	2	-1	-24	3
CCOc1nc(OCC)c2[nH]c(C(=O)O)c(Br)c2n1	12	10	2	-1	-10	4
O=C(COC(=O)CN1C(=O)c2ccccc2C1=O)Nc1ccccc1C(F)(F)F	1	5	2	-3	-13	-1
CC(C)C[C@H]1CN([C@@H](CC(C)C)CN2CCCC2CN2C(=S)NC[C@@H]2Cc2ccccc2)C(=S)N1CCc1ccccc1 (some centres undefined)	-10	.	2	.	.	4
CN(C(=O)COC(=O)CN1C(=O)c2cccc([N+](=O)[O-])c2C1=O)c1ccccc1	-7	28*	1	1	-20	6
CCN(CC)CCOC(=O)C(Cc1cccc2ccccc12)CC1CCCO1 (centres undefined)	1	-25	-6	-9	45*	-4
COc1ccc(NC(=O)C2CCN(S(=O)(=O)c3ccc4c(c3)NC(=O)C(C)S4)CC2)cc1 (centres undefined)	16	-13	0	-1	23	-7
Cc1cccc(C)c1NC(=O)CN1CCN(C(=O)CN2C(=O)NC3(CCCCC3C)C2=O)CC1 (centres undefined)	-1	28*	2	4	-28	1
CC(NC(=O)COc1ccccc1)C(=O)NCc1ccc(S(N)(=O)=O)cc1 (centres undefined)	8	27*	1	2	-20	7
Cn1c(NCCc2ccncc2)nc2cc(-c3ccccc3)sc2c1=O	3	7	-2	-6	-4	-1
O=C(C=P(c1ccccc1)(c1ccccc1)c1ccccc1)c1ccccc1-c1ccccc1C(=O)C=P(c1ccccc1)(c1ccccc1)c1ccccc1	5	-6	-10	-2	15	-32
CC1(C)N=C(N)N=C(N)N1CCCCc1ccccc1	19	-27	-12	-8	52*	-32
O=C1c2c(-c3ccc(Br)cc3)noc2CCN1Cc1cn(C2CCCC2)nn1	4	.	1	.	.	-1
